Results published in ChEMBL document CHEMBL1139862, “Malaria-infected mice are cured by a single dose of novel artemisinin derivatives” (2007).

What was measured:
Format in all cases: functional
[1] = test system: Mus musculus; assay: Survival of Plasmodium berghei GFP infected mice (Mus musculus) at 10 mg/kg, subcutaneous after single dose
Procedure, shortened: (§1)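 Single subcutaneous dose given on day 1 after infection; vehicle Tween 80 (70%)/ethanol (30%), then 10× dilution with water. Three animals per dimer group. Read-out is average survival in days after infection. Mice alive at day 30 were sacrificed, and if no parasites were detected they were counted cured. Parasitemia was measured by flow cytometry.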

[2] = test system: Mus musculus; assay: Survival of Plasmodium berghei GFP infected mice (Mus musculus) at 30 mg/kg, peroral after three doses; conditions: route oral
Procedure, shortened: as §1, with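 “Three consecutive daily oral doses starting” for “Single subcutaneous dose given on”, “Survivors” for “Mice alive”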

[3] = test system: Mus musculus; assay: Survival of Plasmodium berghei GFP infected mice (Mus musculus) at 3 mg/kg, subcutaneous after single dose; procedure, shortened: as §1
[4] = test system: Mus musculus; assay: Survival of Plasmodium berghei GFP infected mice (Mus musculus) at 30 mg/kg, subcutaneous after single dose; procedure, shortened: as §1

SMILES	Survival [1] [days]	Survival [2] [days]	Survival [3] [days]	Survival [4] [days]
C[C@H]1[C@@H](CC(C[C@H]2O[C@H]3O[C@@]4(C)CC[C@H]5[C@H](C)CC[C@@H]([C@H]2C)[C@@]35OO4)C(=O)NCc2ccccc2)O[C@@H]2O[C@@]3(C)CC[C@H]4[C@H](C)CC[C@@H]1[C@@]24OO3 (some centres not stated)	15	12.7	12.3	>30
C[C@H]1[C@@H](CC(C[C@H]2O[C@H]3O[C@@]4(C)CC[C@H]5[C@H](C)CC[C@@H]([C@H]2C)[C@@]35OO4)C(=O)NC(C)(C)C)O[C@@H]2O[C@@]3(C)CC[C@H]4[C@H](C)CC[C@@H]1[C@@]24OO3 (some centres not stated)	25.3	14.7	14	>30
C[C@H]1[C@@H](CC(CNc2ccccc2)C[C@H]2O[C@@H]3O[C@@]4(C)CC[C@H]5[C@H](C)CC[C@@H]([C@H]2C)[C@@]35OO4)O[C@@H]2O[C@@]3(C)CC[C@H]4[C@H](C)CC[C@@H]1[C@@]24OO3 (some centres not stated)	12.3	–	8	>30
C[C@H]1[C@@H](CC(C[C@H]2O[C@H]3O[C@@]4(C)CC[C@H]5[C@H](C)CC[C@@H]([C@H]2C)[C@@]35OO4)C(=O)NNC(=O)c2ccncc2)O[C@@H]2O[C@@]3(C)CC[C@H]4[C@H](C)CC[C@@H]1[C@@]24OO3 (some centres not stated)	10	7	9	>30
C[C@H]1[C@@H](CC(O)(COCc2ccncc2)C[C@H]2O[C@@H]3O[C@@]4(C)CC[C@H]5[C@H](C)CC[C@@H]([C@H]2C)[C@@]35OO4)O[C@@H]2O[C@@]3(C)CC[C@H]4[C@H](C)CC[C@@H]1[C@@]24OO3 (some centres not stated)	13.3	>30	9.7	15
Cc1ccc(COCC(C[C@H]2O[C@@H]3O[C@@]4(C)CC[C@H]5[C@H](C)CC[C@@H]([C@H]2C)[C@@]35OO4)C[C@H]2O[C@@H]3O[C@@]4(C)CC[C@H]5[C@H](C)CC[C@@H]([C@H]2C)[C@@]35OO4)cc1 (some centres not stated)	10	>30	8	27
C[C@H]1[C@H](OC(=O)CCC(=O)O)O[C@@H]2O[C@@]3(C)CC[C@H]4[C@H](C)CC[C@@H]1[C@@]24OO3 [ARTESUNATE]	8.6	7.5	7.3	9.1
